From PubChem BioAssay
A selection: hits, their analogues and other compounds. The true share with any hit is near 3.8%.
hERG rescue: hERG (human) protection from proarrhythmic block; Q12809; CHO-hERG, FluxOR thallium flux, dofetilide IC70 present; activation (rescue from dofetilide block), less the hit threshold, % at 10 µM; 0.51% of 310,000 active; AID 1511;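 active = activation above the mean of controls blocked by dofetilide plus 5 SD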;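 also: thallium influx through hERG after potassium depolarization seen as dye fluorescence rise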
KCNQ1 pot: potentiators or activators of human KCNQ1 potassium channel. B-score at 10 µM. 0.35% of 310,000 active. AID 2648. CHO-K1 KCNQ1, thallium flux FluxOR fluorescence; stronger effect = higher value. P51787;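 active = fluorescence ratio B-score, a plate-corrected score, at least three library SD, with initial intensity B-score within 5 SD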
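Assay system: CHO-K1 cells stably expressing KCNQ1; Medium: assay buffer with matched DMSO; Also added: K+/Tl+ depolarizing stimulus; Dosing: single dose; Timing: dye 90 min, compound 20 min, room temperature; Measured by: kinetic FluxOR thallium fluorescence, 10-s 1-Hz baseline, 110-s post-stimulus read; Read-out: peak-minus-minimum fluorescence over initial fluorescence, negative-control normalized, B-scored.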
KCNK9 block: blocks the human KCNK9 two-pore domain potassium channel. HEK293 KCNK9, FluxOR thallium flux fluorescence; stronger effect = lower value. B-score at 10 µM. 1.2% of 310,000 active;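 active = ratio B-score over 3 SD below the library mean, with starting fluorescence within 5 SD of its mean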;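 also: negative B-score means less thallium flux so channel inhibition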
Target sequence (Q9NPC2 whole entry, looked up, the tested form may be a part): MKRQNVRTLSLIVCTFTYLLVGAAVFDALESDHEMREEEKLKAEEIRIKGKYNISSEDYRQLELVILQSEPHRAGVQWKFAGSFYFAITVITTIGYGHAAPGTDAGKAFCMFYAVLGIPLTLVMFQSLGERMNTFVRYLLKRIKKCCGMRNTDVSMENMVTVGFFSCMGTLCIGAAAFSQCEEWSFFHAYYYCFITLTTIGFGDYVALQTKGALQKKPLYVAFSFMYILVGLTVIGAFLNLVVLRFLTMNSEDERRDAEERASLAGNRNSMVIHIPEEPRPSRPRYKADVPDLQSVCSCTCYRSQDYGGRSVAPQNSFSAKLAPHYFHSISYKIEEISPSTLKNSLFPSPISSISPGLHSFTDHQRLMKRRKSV
Kir21 block: blocks the mouse Kir2.1 inward-rectifier potassium channel | P35561 | HEK293-Kir2.1, FluxOR thallium flux fluorescence; stronger effect = lower value | B-score at 10 µM | 0.85% of 310,000 active | AID 1672;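 active = fluorescence ratio B-score at or below minus 3 SD of library scores, with starting-brightness B-score within 2 SD, cut at about -4.2 in these data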;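 also: channel flux triggered by added potassium and thallium sulfate stimulus; B-score of peak minus minimum fluorescence over baseline after thallium stimulus; more negative B-score means stronger Kir2.1 block with less thallium influx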
KCNK3 block: human KCNK3 channel inhibition, primary screen; O14649; CHO-KCNK3 thallium flux, FluxOR fluorescence; stronger effect = lower value; B-score at 10 µM; 0.84% of 340,000 active; AID 602410;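 active = B-score under library mean minus 4 SD, starting fluorescence ratio at most library mean plus 5 SD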;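 also: more negative B-score means stronger inhibition of thallium flux through KCNK3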
KCNQ1 block: human KCNQ1 channel inhibition; AID 2642; B-score at 10 µM; CHO-K1 KCNQ1, FluxOR thallium flux fluorescence; stronger effect = higher value; P51787; 1.3% of 310,000 active;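 active = compounds whose thallium flux B-score, printed positive for inhibition, exceeds three library SD while starting fluorescence stays within three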;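 also: channel opened by potassium depolarization with thallium stimulus after 20 min compound exposure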
* hit, by the source's call; i = inactive; nt = no result given.

SMILES	hERG rescue	KCNQ1 pot	KCNK9 block	Kir21 block	KCNK3 block	KCNQ1 block
O=[N+]([O-])c1cccc(CSc2nnc(Cc3ccccc3)n2-c2ccc(F)cc2)c1	-8	i	i	-5.8*	i	i
CN(Cc1ccccc1)c1ncnc2c1cnn2-c1ccccc1	-13	i	i	-1.4	i	i
COc1ccc(C(=O)Nn2cnc3scc(-c4cccs4)c3c2=O)c(O)c1	-13	i	i	-1.2	-11*	i
Cc1cccc(CCN=c2c([N+](=O)[O-])nn(-c3ccccc3)n2O)c1	-8	i	i	-4.3*	i	i
Cc1c(C(=O)Nc2cccc([N+](=O)[O-])c2)cnn1-c1ccccc1	7.0*	i	i	0.05	i	i
CC[n+]1c(C=C2C=C(C)OC(C)=C2)sc2ccccc21	-31	i	i	-3.3	i	10*
CCCn1c(SCC(=O)Nc2ccc(NC(C)=O)cc2)nc2c1c(=O)n(C)c(=O)n2C	-4	i	i	-1.9	i	i
CCCCOC(=O)CSc1nc2c(cc1C#N)C(=O)CC(C)(C)C2	-6	i	-8.1*	-0.22	i	i
Cn1ccnc1SCC(=O)Nc1ccc(SC(F)F)cc1	nt	nt	nt	nt	i	nt
C/C(=N\NC(=O)c1cc2c(s1)CCC(C)C2)c1ccncc1 (stereo not drawn)	-4	i	i	-0.55	i	i
C/C(=N/NC(=O)c1cccs1)c1cccc(NC(=O)C2CC2)c1	-3	i	i	-0.05	i	i
OC(COCCOc1ccc(Br)cc1)CN1CCN(Cc2ccccc2)CC1 (stereo not drawn)	-7	i	i	-7.4*	i	i
O=C(Cc1cccc(C(F)(F)F)c1)NCc1cccnc1	-12	i	i	1.1	i	i
O=C(N/N=C/c1cccnc1)c1ccccc1OCc1ccc(Cl)cc1	-5	i	-6.9*	0.18	nt	i
CC(C)Cn1c(N)c(C(=O)COC(=O)c2c(O)c(Cl)cc(Cl)c2Cl)c(=O)n(C)c1=O	nt	nt	nt	nt	-10*	nt
COc1ccc(OC)c(S(=O)(=O)Nc2cc(OC)c(Cl)cc2OC)c1	-9	i	i	-5.6*	i	i
Cc1ccc(CNc2nc3ccccc3n2C)cc1	-4	i	i	-6.4*	i	i
c1ccc2nc(N3CCOCC3)c(N3CCCC3)nc2c1	nt	nt	nt	nt	i	nt
CCCCn1c(N)c(N(CC)C(=O)c2cccc(S(=O)(=O)N3CCCc4ccccc43)c2)c(=O)[nH]c1=O	-9	i	i	1	i	i
C/C(=C\C(=O)c1ccncc1)Nc1ccccc1O	5.7*	i	i	-0.23	i	i
Cc1ccc(C)c(N(C(=O)c2csnn2)C(C(=O)NC2CCCCC2)c2cccnc2)c1 (stereo not drawn)	-2	i	i	1.4	i	i
COc1ccc(-c2csc3ncnc(N4CCN(S(=O)(=O)c5ccc(Cl)s5)CC4)c23)cc1	-14	i	i	-1.3	i	i
CCOc1ccc(S(=O)(=O)N2CCN(Cc3ccc4c(c3)OCO4)CC2)cc1OCC	-13	i	i	-0.4	i	i
Cc1cccc(-c2noc(CN(C)C(=O)COc3ccccc3)n2)c1	-5	i	i	1.4	i	i
CC1CCCCN1C(=O)c1cccc(NC2=C(Cl)C(=O)N(Cc3ccccc3)C2=O)c1 (stereo not drawn)	nt	nt	nt	nt	-11*	nt
SMILES	hERG rescue	KCNQ1 pot	KCNK9 block	Kir21 block	KCNK3 block	KCNQ1 block
O=C(O)c1cc(-c2ccco2)nn1-c1ccc(Cl)cc1	-7	i	i	0.1	i	i
COCCCNC(=O)c1ccccc1Sc1ccc(NC(C)=O)nc1	-3	i	i	3.7	i	i
CCC(C)NC(=O)c1ccc(CSCc2ccccc2Cl)o1 (stereo not drawn)	1	i	-6.7*	0.02	i	i
CCOc1cc(C2Nc3ccccc3C(=O)N2c2ccccc2OC)ccc1O (stereo not drawn)	19*	i	i	-0.18	i	i
Cc1ccc(OCCSc2nc(NC(C)C)nc(NC(C)C)n2)cc1	-16	i	i	0.18	i	6*
Cc1ccc(S(=O)(=O)N(CC2CO2)c2cccc([N+](=O)[O-])c2)cc1 (stereo not drawn)	-7	i	i	-4.9*	i	i
O=C(NC(=S)NCCc1ccccc1)c1cccc(Cl)c1	12*	9*	i	0.01	i	i
CCCSC1=C(C#N)C(c2ccc(OC)cc2)C2=C(CC(C)(C)CC2=O)N1 (stereo not drawn)	-1	i	i	1	i	i
Cc1ccc(Oc2nnc(-c3ccc(C)cc3)c3ccccc23)cc1	-6	i	i	-0.47	i	i
CC[N+](CC)(CCO)CCCN1C(=O)C2CC=C(Cl)CC2C1=O (stereo not drawn)	-8	i	i	-0.03	i	i
CCOc1cc(C(c2c(C)[nH][nH]c2=O)c2c(C)[nH][nH]c2=O)ccc1OCc1ccc([N+](=O)[O-])cc1	-6	i	i	-5.7*	i	i
Cc1ccsc1/C=N/NC(=O)c1cccs1	-2	i	i	0.06	i	i
CCN1C(=O)CSc2ccc(C(=O)NCc3ccc(OC)cc3)cc21	-5	i	i	-8.9*	i	i
COc1ccc(-c2noc(CNC(=O)Nc3ccc(F)cc3)n2)cc1	-6	i	i	-0.8	i	i
COc1ccc(Cl)cc1C(=O)NNC(=S)NC(=O)c1cc(-c2ccccc2)nc2ccccc12	-5	8*	i	-0.32	i	i
COc1c(Br)cc(Br)cc1/C=N/n1c(C)nnc1C	-4	i	i	0.39	i	i
COc1cc(CCCN2C(=S)NC[C@@H]2CC2CCCCC2)cc(OC)c1OC	-13	i	i	-4.3*	i	i
COC(=O)c1cc(S(=O)(=O)N2CCCC(C)C2)cn1C (stereo not drawn)	-3	i	i	0.22	i	i
Fc1ccc(Nc2c3c(nc4ccccc24)CCC3)cc1	-17	i	i	-5.1*	i	i
O=C(COC(=O)Cn1cnc2ccccc21)Nc1ccc2c(c1)OCCO2	-6	i	i	-0.05	i	i
CCOC(=O)c1cc(CC)sc1NC(=O)Cc1ccccc1	-13	i	-7.6*	0.99	i	i
CC(=O)c1cccc(NC(=O)c2cccc(NC(=O)c3ccco3)c2)c1	-8	i	i	1.8	i	i
CCOc1ccccc1OCCCCCc1c(C)n[nH]c1C	-23	i	i	-4.8*	i	i
CCC(=O)Nc1c(C#N)c2nc3ccccc3nc2n1-c1ccc(C)cc1	nt	nt	nt	nt	i	nt
